Data reported in ChEMBL document CHEMBL4414551, “Design, Synthesis, and Biological Evaluation of Substituted 4,6-Dihydrospiro[[1,2,3]triazolo[4,5-b]pyridine-7,3'-indoline]-2',5(3H)-dione Analogues as Potent NS4B Inhibitors for the Treatment of Dengue Virus Infection” (J Med Chem, 2019).

Legend:
dengue virus type 1 = assay: Antiviral activity against Dengue virus 1 WestPac infected in human HuH7 replicon cells expressing Renilla luciferase and neomycin-resistance genes assessed as reduction in viral replication incubated for 48 hrs by luciferase reporter replicon-based assay; format: functional, organism-based; details: Huh-7, 48 h
Summary of the method: (§1)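 Huh7 cells stably carrying a Renilla luciferase/neomycin-resistance replicon (DENV-1 WestPac, DENV-2 NGC, DENV-3 D3MY05-34640 or DENV-4 D4MY01-22713). Cells seeded at 10k per well and incubated overnight at 37 °C, 5% CO2. Then exposed to 2-fold serial compound dilutions for 48 h, in duplicate. Luciferase read with a live-cell substrate. EC50 from four-parameter logistic fit.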

dengue virus type 3 = assay: Antiviral activity against Dengue virus 3 D3MY05-34640 infected in human HuH7 replicon cells expressing Renilla luciferase and neomycin-resistance genes assessed as reduction in viral replication incubated for 48 hrs by luciferase reporter replicon-based assay; format: functional, organism-based; details: D3MY05-34640, Huh-7, 48 h; summary of the method: as §1
dengue virus type 2 = assay: Antiviral activity against Dengue virus 2 NGC infected in human HuH7 replicon cells expressing Renilla luciferase and neomycin-resistance genes assessed as reduction in viral replication incubated for 48 hrs by luciferase reporter replicon-based assay; format: functional, organism-based; details: Huh-7, 48 h; summary of the method: as §1
dengue virus type 4 = assay: Antiviral activity against Dengue virus 4 D4MY01-22713 infected in human HuH7 replicon cells expressing Renilla luciferase and neomycin-resistance genes assessed as reduction in viral replication incubated for 48 hrs by luciferase reporter replicon-based assay; format: functional, organism-based; details: D4MY01-22713, Huh-7, 48 h; summary of the method: as §1
[1] = Cytotoxicity in human HuH7 replicon cells infected with Dengue virus 2 NGC assessed as reduction in cell viability incubated for 48 hrs by Cell-titer-Glo reagent based assay; parameters: species or system Huh-7
Summary of the method: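 Huh7 cells or Huh7 replicon cells plated, then held at 37 °C with 5% CO₂ overnight. Exposed to 2-fold serial compound dilutions for 48 h, in duplicate. Viability read with CellTiter-Glo and normalized to 0.45% DMSO wells set at 100%. CC50 from four-parameter logistic fit.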

Row | Structure (SMILES) | EC50 (dengue virus type 1) | EC50 (dengue virus type 3) | EC50 (dengue virus type 2) | EC50 (dengue virus type 4) | CC50 at 48 h [1]
1 | C=CCN1C(=O)[C@]2(CC(=O)Nc3c2nnn3[C@@H](C)c2ccc(Cl)cc2)c2cc(Cl)ccc21 | 2100 nM | 5 nM | 38 nM | > 5000 nM | > 10000 nM
2 | Cc1ccc(CN2C(=O)[C@]3(CC(=O)Nc4c3nnn4[C@@H](C)c3ccc(Cl)cc3)c3cc(Cl)ccc32)cn1 | > 5000 nM | 11 nM | 150 nM | > 5000 nM | > 10000 nM
3 | CCCN1C(=O)[C@]2(CC(=O)Nc3c2nnn3[C@@H](C)c2ccc(Cl)cc2)c2cc(Cl)ccc21 | 1900 nM | 10 nM | 71 nM | > 5000 nM | > 10000 nM
4 | C[C@@H](c1ccc(Cl)cc1)n1nnc2c1NC(=O)C[C@]21C(=O)N(CCN2CCOCC2)c2ccc(Cl)cc21 | > 5000 nM | 17 nM | 75 nM | > 5000 nM | > 10000 nM
5 | C[C@@H](c1ccc(Cl)cc1)n1nnc2c1NC(=O)C[C@]21C(=O)Nc2ccc(Cl)cc21 | > 5000 nM | 10 nM | 39 nM | > 5000 nM | > 10000 nM
6 | C[C@@H](c1ccc(Cl)cc1)n1nnc2c1NC(=O)C[C@]21C(=O)N(C)c2ccc(Cl)cc21 | > 5000 nM | 4 nM | 19 nM | > 5000 nM | > 10000 nM
7 | C[C@@H](c1ccc(Cl)cc1)n1nnc2c1NC(=O)C[C@]21C(=O)N(CCN2CCC2)c2ccc(Cl)cc21 | > 5000 nM | 7 nM | 67 nM | > 5000 nM | > 10000 nM
8 | C[C@@H](c1ccc(Cl)cc1)n1nnc2c1NC(=O)C[C@]21C(=O)N(Cc2ccccn2)c2ccc(Cl)cc21 | > 5000 nM | 3 nM | 20 nM | > 5000 nM | > 10000 nM
9 | C[C@@H](c1ccc(Cl)cc1)n1nnc2c1NC(=O)C[C@]21C(=O)N(CCCCCCN(C)C)c2ccc(Cl)cc21 | 1500 nM | 66 nM | 900 nM | > 5000 nM | > 10000 nM
10 | C[C@@H](c1ccc(Cl)cc1)n1nnc2c1NC(=O)C[C@]21C(=O)N(CCN(C)CCS(C)(=O)=O)c2ccc(Cl)cc21 | > 5000 nM | 18 nM | 77 nM | > 5000 nM | > 10000 nM
11 | C[C@@H](c1ccc(Cl)cc1)n1nnc2c1NC(=O)C[C@]21C(=O)N(Cc2cccnc2)c2ccc(Cl)cc21 | 3200 nM | 21 nM | 29 nM | > 5000 nM | > 10000 nM
12 | CC#CCN1C(=O)[C@]2(CC(=O)Nc3c2nnn3[C@@H](C)c2ccc(Cl)cc2)c2cc(Cl)ccc21 | > 5000 nM | 20 nM | 63 nM | > 5000 nM | > 10000 nM
13 | CC(C)N1C(=O)[C@]2(CC(=O)N(C(C)C)c3c2nnn3[C@@H](C)c2ccc(Cl)cc2)c2cc(Cl)ccc21 | 3800 nM | 1500 nM | > 10000 nM | 3000 nM | > 10000 nM
14 | C[C@@H](c1ccc(Cl)cc1)n1nnc2c1NC(=O)C[C@]21C(=O)N(CC(=O)O)c2ccc(Cl)cc21 |  |  | 2400 nM |  | > 10000 nM
15 | C[C@@H](c1ccc(Cl)cc1)n1nnc2c1NC(=O)C[C@]21C(=O)N(CCCBr)c2ccc(Cl)cc21 | 2400 nM | 76 nM | 250 nM | 3200 nM | > 10000 nM
16 | C[C@@H](c1ccc(Cl)cc1)n1nnc2c1NC(=O)C[C@]21C(=O)N(Cc2ccc(Cl)cc2)c2ccc(Cl)cc21 | 2200 nM | 200 nM | 3300 nM | 6500 nM | > 10000 nM
17 | CCN1C(=O)[C@]2(CC(=O)Nc3c2nnn3[C@@H](C)c2ccc(Cl)cc2)c2cc(Cl)ccc21 | 2500 nM | 6 nM | 24 nM | > 5000 nM | > 10000 nM
18 | C[C@@H](c1ccc(Cl)cc1)n1nnc2c1NC(=O)C[C@]21C(=O)N(CCCN2CCOCC2)c2ccc(Cl)cc21 | > 5000 nM | 5 nM | 76 nM | > 5000 nM | > 10000 nM
19 | CNCCN1C(=O)[C@]2(CC(=O)Nc3c2nnn3[C@@H](C)c2ccc(Cl)cc2)c2cc(Cl)ccc21 | > 5000 nM | 22 nM | 120 nM | > 5000 nM | > 10000 nM
20 | C[C@@H](c1ccc(Cl)cc1)n1nnc2c1NC(=O)C[C@]21C(=O)N(CCN2CCCCC2)c2ccc(Cl)cc21 | > 5000 nM | 5 nM | 74 nM | > 5000 nM | > 10000 nM

Row | Structure (SMILES) | EC50 (dengue virus type 1) | EC50 (dengue virus type 3) | EC50 (dengue virus type 2) | EC50 (dengue virus type 4) | CC50 at 48 h [1]
21 | COCCCN1C(=O)C[C@]2(C(=O)Nc3ccc(Cl)cc32)c2nnn([C@@H](C)c3ccc(Cl)cc3)c21 | > 10000 nM | 910 nM | 8700 nM | > 10000 nM | > 10000 nM
22 | C[C@@H](c1ccc(Cl)cc1)n1nnc2c1NC(=O)C[C@]21C(=O)N(Cc2ccc(Cl)nc2)c2ccc(Cl)cc21 | > 5000 nM | 6 nM | 78 nM | > 5000 nM | > 10000 nM
23 | C[C@@H](c1ccc(Cl)cc1)n1nnc2c1N(C)C(=O)C(C)(C)[C@]21C(=O)N(C)c2ccc(Cl)cc21 | > 5000 nM | > 5000 nM | > 5000 nM | > 5000 nM | > 10000 nM
24 | COc1cccc(CN2C(=O)[C@]3(CC(=O)Nc4c3nnn4[C@@H](C)c3ccc(Cl)cc3)c3cc(Cl)ccc32)c1 | 2600 nM | 87 nM | 830 nM | 6200 nM | > 10000 nM
25 | C#CCN1C(=O)[C@]2(CC(=O)Nc3c2nnn3[C@@H](C)c2ccc(Cl)cc2)c2cc(Cl)ccc21 | > 5000 nM | 3 nM | 69 nM | > 5000 nM | > 10000 nM
26 | C[C@@H](c1ccc(Cl)cc1)n1nnc2c1NC(=O)C[C@]21C(=O)N(CCN2CCCC2)c2ccc(Cl)cc21 | > 5000 nM | 6 nM | 38 nM | > 5000 nM | > 10000 nM
27 | COC(=O)CN1C(=O)[C@]2(CC(=O)Nc3c2nnn3[C@@H](C)c2ccc(Cl)cc2)c2cc(Cl)ccc21 | > 5000 nM | 11 nM | 77 nM | > 5000 nM | > 10000 nM
28 | C[C@@H](c1ccc(Cl)cc1)n1nnc2c1NC(=O)C[C@]21C(=O)N(Cc2ccc(Cl)c(F)c2)c2ccc(Cl)cc21 | 1500 nM | 290 nM | 4000 nM | 5100 nM | > 10000 nM
29 | C[C@@H](c1ccc(Cl)cc1)n1nnc2c1NC(=O)C[C@]21C(=O)N(Cc2ccncc2)c2ccc(Cl)cc21 | > 5000 nM | 25 nM | 72 nM | > 5000 nM | > 10000 nM
30 | CCOC(CN1C(=O)[C@]2(CC(=O)Nc3c2nnn3[C@@H](C)c2ccc(Cl)cc2)c2cc(Cl)ccc21)OCC | > 5000 nM | 76 nM | 290 nM | > 5000 nM | > 10000 nM
31 | CC(C)CN1C(=O)[C@]2(CC(=O)Nc3c2nnn3[C@@H](C)c2ccc(Cl)cc2)c2cc(Cl)ccc21 | 1300 nM | 20 nM | 150 nM | > 5000 nM | > 10000 nM
32 | C[C@@H](c1ccc(Cl)cc1)n1nnc2c1NC(=O)C[C@]21C(=O)N(CCCCCCBr)c2ccc(Cl)cc21 |  |  | 3000 nM |  | > 10000 nM
33 | CCCCCCCCCCN1C(=O)[C@]2(CC(=O)Nc3c2nnn3[C@@H](C)c2ccc(Cl)cc2)c2cc(Cl)ccc21 | 3400 nM | 1200 nM | > 10000 nM | 7300 nM | > 10000 nM
34 | C[C@@H](c1ccc(Cl)cc1)n1nnc2c1NC(=O)C[C@]21C(=O)N(CCCCCCCCBr)c2ccc(Cl)cc21 |  |  | > 5000 nM |  | > 10000 nM
35 | CC(C)N1C(=O)C[C@]2(C(=O)Nc3ccc(Cl)cc32)c2nnn([C@@H](C)c3ccc(Cl)cc3)c21 | 2100 nM | 310 nM | 860 nM | 4400 nM | > 10000 nM
36 | C[C@@H](c1ccc(Cl)cc1)n1nnc2c1NC(=O)C[C@]21C(=O)N(Cc2ccc(F)cc2)c2ccc(Cl)cc21 | 5000 nM | 48 nM | 160 nM | 10000 nM | > 10000 nM
37 | COCOCCN1C(=O)[C@]2(CC(=O)Nc3c2nnn3[C@@H](C)c2ccc(Cl)cc2)c2cc(Cl)ccc21 | > 5000 nM | 19 nM | 92 nM | > 5000 nM | > 10000 nM
38 | COCCCN1C(=O)[C@]2(CC(=O)Nc3c2nnn3[C@@H](C)c2ccc(Cl)cc2)c2cc(Cl)ccc21 | > 5000 nM | 9 nM | 40 nM | > 5000 nM | > 10000 nM
39 | C[C@@H](c1ccc(Cl)cc1)n1nnc2c1NC(=O)C[C@]21C(=O)N(CCF)c2ccc(Cl)cc21 | > 5000 nM | 9 nM | 38 nM | > 5000 nM | > 10000 nM
40 | C[C@@H](c1ccc(Cl)cc1)n1nnc2c1NC(=O)C[C@]21C(=O)N(CCc2ccccc2)c2ccc(Cl)cc21 | 1100 nM | 190 nM | 600 nM | > 5000 nM | > 10000 nM
